From PubChem BioAssay
KCNQ1 block = inhibitors of human KCNQ1 potassium channel; P51787; CHO-K1 KCNQ1, FluxOR thallium flux fluorescence; active compounds read high; B-score at 10 µM; 310,000 tested, 1.3% active; AID 2642;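 active = compounds whose thallium flux B-score, printed positive for inhibition, exceeds three library SD while starting fluorescence stays within three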;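 note: channel opened by potassium depolarization with thallium stimulus after 20 min compound exposure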
hERG protect = compounds protecting human hERG from proarrhythmic drug block | Q12809 | activation (rescue from dofetilide block), less the hit threshold, % at 10 µM | 310,000 tested, 0.51% active | CHO-hERG, FluxOR thallium flux, dofetilide IC70 present;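 active = activation above the mean of controls blocked by dofetilide plus 5 SD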;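 note: thallium influx through hERG after potassium depolarization seen as dye fluorescence rise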
KCNK9 block = blocks the human KCNK9 two-pore domain potassium channel; HEK293 KCNK9, FluxOR thallium flux fluorescence; active compounds read low; B-score at 10 µM; 310,000 tested, 1.2% active; AID 488922;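 active = ratio B-score over 3 SD below the library mean, with starting fluorescence within 5 SD of its mean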;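 note: negative B-score means less thallium flux so channel inhibition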
KCC2 mod = KCC2 (human) Cl- transport modulation; Q9H2X9; KCC2 cells, thallium flux FluoZin-2 fluorescence; B-score of Tl+ flux slope (higher = more flux/activation; lower = inhibition) at 10 µM; 190,000 tested, 2.2% active;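 active = thallium flux slope and its plate-corrected score both differing from the plate sample mean at a set confidence after two filtering rounds, in either direction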;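 note: slope of fluorescence scaled to starting intensity during 10 to 20 s after thallium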
KCNQ1 pot = human KCNQ1 channel potentiation or activation; CHO-K1 KCNQ1, thallium flux FluxOR fluorescence; active compounds read high; 310,000 tested, 0.35% active; B-score at 10 µM; P51787;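 active = fluorescence ratio B-score, a plate-corrected score, at least three library SD, with initial intensity B-score within 5 SD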
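Doses: Single concentration per compound, DMSO matched to controls | Test system: KCNQ1-transfected CHO-K1 cells | Timing: 90 min dye loading and 20 min compound exposure, both at room temperature | Measured by: Kinetic FluxOR thallium fluorescence, 10-s 1-Hz baseline, 110-s post-stimulus read | Medium: Assay buffer with matched DMSO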
KCNK3 inh = human KCNK3 channel inhibition, primary screen | O14649 | CHO-KCNK3 thallium flux, FluxOR fluorescence; active compounds read low | B-score at 10 µM | 340,000 tested, 0.84% active | AID 602410;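 active = B-score under library mean minus 4 SD, starting fluorescence ratio at most library mean plus 5 SD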;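 note: more negative B-score means stronger inhibition of thallium flux through KCNK3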
Starred values were filed as active, the others as inactive; i = inactive; . = not tested or not shown. Shown are actives, neighbours in structure and some others; about 4.1% of the full set was active somewhere.

SMILES | KCNQ1 block | hERG protect | KCNK9 block | KCC2 mod | KCNQ1 pot | KCNK3 inh
COc1cc(-c2nc(C(=O)NC3CCN(Cc4ccccc4)CC3)cc3c2[nH]c2ccccc23)cc(OC)c1OC | 6* | -29.4 | i | . | i | i
Cc1cc(NCCN2CCOCC2)n2ncc(-c3ccc(Cl)cc3)c2n1 | . | . | . | 4.85* | . | .
CSc1nc(SCC(=O)O)c2sc3nc(-c4ccccc4)c4c(c3c2n1)CCC4 | i | -12.7 | i | 6.11* | 10* | i
CC(=O)c1ccc(N2CCN(C(=O)c3ccc(Cn4c(=S)[nH]c5ccc(N6CCOCC6)cc5c4=O)cc3)CC2)cc1 | i | -14.1 | i | 0.104 | i | i
S=C(NCCC(c1ccccc1)c1ccccc1)Nc1ccc(Cl)cc1 | 9* | -6.3 | i | . | i | i
CN(CC(=O)Nc1ccc(F)c(F)c1F)C(=O)CC1CCCCC1 | . | . | . | . | . | i
COc1ccccc1C(=O)NCCC(=O)N1CCCCC1 | i | -9.3 | i | . | i | i
Cc1ccc(S(=O)(=O)CCC(=O)OCc2nnc(-c3ccccc3)o2)cc1 | . | . | . | . | . | i
CC(C)CN1Cc2ccccc2Oc2cc(Br)ccc2S1(=O)=O | . | . | . | . | . | i
O=C(NN=C1c2ccccc2-c2ccccc21)c1cccc(Br)c1 | i | 46.1* | i | 59.8* | 18* | i
Cc1cc(/C=N/n2cnnc2)c(C)n1-c1cc(Cl)ccc1Cl | i | -6.8 | i | -0.858 | 12* | i
Cc1ccccc1NC(=O)COC(=O)CCC(=O)c1cccs1 | . | . | . | . | . | i
O=C(COC(=O)/C=C/c1ccc2c(c1)OCO2)NC1CC1 | i | 5.4* | i | 1.09 | i | i
N=C1/C(=C\c2ccc(-c3cc(Cl)cc(Cl)c3)o2)C(=O)N=C2SC=C(c3ccccc3)N12 | i | -3.8 | i | 1.55 | i | i
CC12CCC(C(=O)N(CSC(=S)N/N=C\c3ccccc3)C1=O)C2(C)C (centres undefined) | i | 0.8 | i | 22.8* | 15* | i
CCN(CC)S(=O)(=O)c1ccc(N2CCc3cc(OC)c(OC)cc3C2)nc1 | i | -5.7 | i | . | i | i
O=C(c1ccccc1)c1ccc(NCCCn2ccnc2)c([N+](=O)[O-])c1 | i | -5.9 | i | . | i | i
Cc1nc(SC(C)C(=O)c2c(N)n(C)c(=O)n(C)c2=O)c2c(C)c(C)sc2n1 (centres undefined) | i | -5.8 | i | . | 14* | i
CCOC(=O)c1cc([N+](=O)[O-])sc1NC(=O)c1ccc(S(=O)(=O)N2CC3(C)CC2CC(C)(C)C3)cc1 (centres undefined) | 8* | -12.0 | i | -0.0634 | i | i
S=c1[nH]nc(-c2ccco2)n1/N=C/c1cccc(Cl)c1Cl | i | -0.3 | i | 48.8* | 15* | i
CC(C)[C@H](NC(=O)c1cccc(CN(Cc2ccccc2)C(=O)c2ccccc2)c1)C(=O)O | i | -7.5 | i | . | i | i
C#CCOCCOCCOCCNc1nc(N2CCN(C(=O)C([C@@H](C)CC)n3cc(C(N)CC(C)C)nn3)CC2)nc(N2CCN(C(=O)[C@H](CCC(=O)O)n3cc(C(N)Cc4ccc(O)cc4)nn3)CC2)n1 (some centres undefined) | i | -1.4 | i | -1.47 | i | i
C=CCn1c(=S)[nH]c2ccc(Br)cc2c1=O | i | 10.1* | i | 51.6* | 19* | i
COc1cc(OC)cc(C(=O)NCCNc2nc3cc(C)cc(C)c3cc2C#N)c1 | i | -8.2 | i | . | i | i
O=c1c2ccc(Cl)cc2[nH]c(=S)n1CCC1=CCCCC1 | i | 25.3* | i | 36.6* | 20* | i
SMILES | KCNQ1 block | hERG protect | KCNK9 block | KCC2 mod | KCNQ1 pot | KCNK3 inh
O=C(Nc1ccc(N2CCOCC2)cc1N1CCOCC1)c1ccccc1 | . | . | . | . | . | i
CCOc1cccc(C2/C(=C(/O)c3ccc4c(c3)CC(C)O4)C(=O)C(=O)N2Cc2cccnc2)c1 (centres undefined) | i | -8.2 | i | . | i | i
C=CCn1c(=S)[nH]c2nc3c(cc2c1=O)CCCC3 | i | 5.9* | i | 126* | 9* | i
Cc1cc(N2CCN(c3ccccc3Cl)CC2)n2cc(-c3ccccc3)nc2n1 | i | -18.3 | -12.3* | -0.418 | i | i
CCOC(=O)C(C)/C(C)=N\Nc1ccc([N+](=O)[O-])cc1[N+](=O)[O-] (centres undefined) | i | -23.8 | i | -1.3 | i | i
CCn1c(=S)[nH]c2sc3c(c2c1=O)CCCC3 | i | 16.0* | i | . | 35* | i
Cc1ccc(S(=O)(=O)Nc2cccc(C(=O)NCc3ccc(S(N)(=O)=O)cc3)c2)cc1 | i | -7.4 | i | . | i | i
CSc1ccc(C(=O)C2CCCN(C(=O)c3nn(C)c(=O)c4ccccc34)C2)cc1 (centres undefined) | i | -12.3 | i | -0.891 | i | i
COc1ccc2cc(C(=O)C3CCCN(Cc4cnc(N5CCOCC5)s4)C3)ccc2c1 (centres undefined) | i | -21.6 | i | 0.654 | i | i
Clc1ccc(OCCn2ccnc2)c2ccccc12 | 6* | -18.8 | i | . | i | i
CCCn1nnc(NC(=S)NC(=O)Cc2ccccc2)n1 | i | -7.1 | i | . | i | i
COc1cc(CN2CCCC(N3CCN(c4ccc(F)cc4)CC3)C2)ccc1F (centres undefined) | i | -0.4 | i | . | i | i
O=C(NC(=S)Nc1ccccc1)c1ccc(-c2ccccc2)cc1 | i | -6.0 | i | 1.74 | i | i
CCOC(=O)C(CC)/C(C)=N/NC(=O)c1ccc([N+](=O)[O-])cc1 (centres undefined) | i | -5.8 | i | 0.873 | i | i
CCOc1ccc(-c2csc(/C(C#N)=C\c3ccc(O)c([N+](=O)[O-])c3)n2)cc1 | 6* | -15.6 | i | -1.08 | i | i
CC(C)C(C)NC(=O)CSc1nc2scc(-c3ccco3)c2c(=O)n1-c1ccccc1 (centres undefined) | i | -4.3 | -6.81* | 0.123 | i | i
Cc1nc(SC2CCOC2=O)c2c(C)c(C)sc2n1 (centres undefined) | i | -3.3 | i | 7.08* | i | i
O=C(c1cc2nc(-c3cccs3)cc(C(F)(F)Cl)n2n1)N1CCCc2ccccc21 | i | -8.1 | -6.72* | . | i | i
CCC(C(=O)Nc1cc(Cl)ccc1OC)c1ccccc1 (centres undefined) | i | -5.2 | -7.32* | -1.98 | i | i
CC(Sc1n[nH]c(N)n1)C(=O)NC1CCCCC1C (centres undefined) | i | -8.0 | i | . | 8* | i
Clc1ccc(C(c2ccccc2Cl)C(Cl)Cl)cc1 (centres undefined) | . | . | . | . | . | -8.93*
COCCN(C(=O)C1CCN(C(=O)c2ccccc2C)CC1)c1c(N)n(CC(C)C)c(=O)[nH]c1=O | . | . | . | . | . | i
O=C(NC1CCC(Oc2ccc(C(=O)O)cc2)CC1)NC12CC3CC(CC(C3)C1)C2 (centres undefined) | . | . | . | . | . | i
COc1cc2ccccc2cc1-c1nnc(COc2ccccc2)o1 | i | -5.5 | i | -0.561 | i | i
